Results taken from ChEMBL document CHEMBL1144932, “Design, synthesis, and biological properties of new bis(acridine-4-carboxamides) as anticancer agents” (J Med Chem, 2003).

What was measured:
[1] = Apparent equilibrium constant for DNA binding (G-C); assay type: ADME
Summary of the method: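 Ethidium displacement at pH 7.0 in buffer of 10 mM Na2HPO4, 10 mM NaH2PO4, 1 mM EDTA with 1.26 μM ethidium bromide and 1 μM CT-DNA, [poly(dA-dT)]2 or [poly(dG-dC)]2. Drug stock (~5 mM in DMSO) added serially. Fluorescence read at 20 °C, excitation 546 nm, emission 595 nm. C50 is the mean of three determinations. Kapp = 1.26/C50 × 10^7.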

MCF7 [2] = experiment: Percent growth of breast MCF-7 cell line at compound concentration 10e-6 was determined; assay type: functional, Homo sapiens
Summary of the method: (§1)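 Cells in the NCI panel were exposed for 48 h to 10^-8, 10^-6 and 10^-4 or 10^-5 M drug. Growth is given as percent of untreated control (100%). Negative values are the percent of cells killed relative to the initial cell number.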

MCF7 [3] = experiment: Percent growth of breast MCF-7 cell line at compound concentration 10e-8 was determined; assay type: functional, Homo sapiens; summary of the method: as §1
MCF7 [4] = experiment: Percent growth of breast MCF-7 cell line at compound concentration 10e-5 was determined; assay type: functional, Homo sapiens; summary of the method: as §1
HCT-116 [5] = experiment: Percent growth of colon HCT116 cell line at compound concentration 10e-5 was determined; assay type: functional, Homo sapiens; summary of the method: as §1
HCT-116 [6] = experiment: Percent growth of colon HCT116 cell line at compound concentration 10e-6 was determined; assay type: functional, Homo sapiens; summary of the method: as §1
HCT-116 [7] = experiment: Percent growth of colon HCT116 cell line at compound concentration 10e-8 was determined; assay type: functional, Homo sapiens; summary of the method: as §1
Homo sapiens = species on record: Homo sapiens; experiment: In vitro cytotoxic activity against human colon adenocarcinoma (HT-29).; assay type: functional
Summary of the method: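 HT29 cells were seeded at 2.5 × 10^4 cells/mL of medium and drug solutions were added. Exposure lasted 144 h. IC50 is the drug concentration inhibiting cell growth by 50%. Assays were run in triplicate.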

NCI-H460 [8] = experiment: Percent growth of lung-NSC NCI-H460 cell line at compound concentration 10e-5 was determined; assay type: functional, Homo sapiens; summary of the method: as §1
NCI-H460 [9] = experiment: Percent growth of lung-NSC NCI-H460 cell line at compound concentration 10e-6 was determined; assay type: functional, Homo sapiens; summary of the method: as §1
RPMI-8226 [10] = experiment: Percent growth of leukemia RPMI-8226 cell line at compound concentration 10e-5 was determined; assay type: functional, Homo sapiens; summary of the method: as §1
RPMI-8226 [11] = experiment: Percent growth of leukemia RPMI-8226 cell line at compound concentration 10e-6 was determined; assay type: functional, Homo sapiens; summary of the method: as §1
RPMI-8226 [12] = experiment: Percent growth of leukemia RPMI-8226 cell line at compound concentration 10e-8 was determined; assay type: functional, Homo sapiens; summary of the method: as §1
NCI-H460 [13] = experiment: Percent growth of lung-NSC NCI-H460 cell line at compound concentration 10e-8 was determined; assay type: functional, Homo sapiens; summary of the method: as §1
LOX IMVI [14] = experiment: Percent growth of melanoma LOX IMVI cell line at compound concentration 10e-5 was determined; assay type: functional, Homo sapiens; summary of the method: as §1
LOX IMVI [15] = experiment: Percent growth of melanoma LOX IMVI cell line at compound concentration 10e-6 was determined; assay type: functional, Homo sapiens; summary of the method: as §1
LOX IMVI [16] = experiment: Percent growth of melanoma LOX IMVI cell line at compound concentration 10e-8 was determined; assay type: functional, Homo sapiens; summary of the method: as §1
OVCAR-4 [17] = experiment: Percent growth of ovarian OVCAR-4 cell line at compound concentration 10e-5 was determined; assay type: functional, Homo sapiens; summary of the method: as §1
OVCAR-4 [18] = experiment: Percent growth of ovarian OVCAR-4 cell line at compound concentration 10e-8 was determined; assay type: functional, Homo sapiens; summary of the method: as §1
786-0 [19] = experiment: Percent growth of renal 786-0 cell line at compound concentration 10e-5 was determined; assay type: functional, Homo sapiens; summary of the method: as §1
786-0 [20] = experiment: Percent growth of renal 786-0 cell line at compound concentration 10e-6 was determined; assay type: functional, Homo sapiens; summary of the method: as §1
786-0 [21] = experiment: Percent growth of renal 786-0 cell line at compound concentration 10e-8 was determined; assay type: functional, Homo sapiens; summary of the method: as §1
DU-145 [22] = experiment: Percent growth of prostate DU-145 cell line at compound concentration 10e-5 was determined; assay type: functional, Homo sapiens; summary of the method: as §1
DU-145 [23] = experiment: Percent growth of prostate DU-145 cell line at compound concentration 10e-6 was determined; assay type: functional, Homo sapiens; summary of the method: as §1
DU-145 [24] = experiment: Percent growth of prostate DU-145 cell line at compound concentration 10e-8 was determined; assay type: functional, Homo sapiens; summary of the method: as §1
SNB-19 [25] = experiment: Percent growth of CNS SNB-19 cell line at compound concentration 10e-5 was determined; assay type: functional, Homo sapiens; summary of the method: as §1
SNB-19 [26] = experiment: Percent growth of CNS SNB-19 cell line at compound concentration 10e-6 was determined; assay type: functional, Homo sapiens; summary of the method: as §1
SNB-19 [27] = experiment: Percent growth of CNS SNB-19 cell line at compound concentration 10e-8 was determined; assay type: functional, Homo sapiens; summary of the method: as §1
OVCAR-4 [28] = experiment: Percent growth of ovarian OVCAR-4 cell line at compound concentration 10e-6 was determined; assay type: functional, Homo sapiens; summary of the method: as §1
MCF7 [29] = experiment: Percent growth of breast MCF-7 cell line at compound concentration 10e-4 was determined; assay type: functional, Homo sapiens; summary of the method: as §1
HCT-116 [30] = experiment: Percent growth of colon HCT116 cell line at compound concentration 10e-4 was determined; assay type: functional, Homo sapiens; summary of the method: as §1
NCI-H460 [31] = experiment: Percent growth of lung-NSC NCI-H460 cell line at compound concentration 10e-4 was determined; assay type: functional, Homo sapiens; summary of the method: as §1
RPMI-8226 [32] = experiment: Percent growth of leukemia RPMI-8226 cell line at compound concentration 10e-4 was determined; assay type: functional, Homo sapiens; summary of the method: as §1
LOX IMVI [33] = experiment: Percent growth of melanoma LOX IMVI cell line at compound concentration 10e-4 was determined; assay type: functional, Homo sapiens; summary of the method: as §1
OVCAR-4 [34] = experiment: Percent growth of ovarian OVCAR-4 cell line at compound concentration 10e-4 was determined; assay type: functional, Homo sapiens; summary of the method: as §1
786-0 [35] = experiment: Percent growth of renal 786-0 cell line at compound concentration 10e-4 was determined; assay type: functional, Homo sapiens; summary of the method: as §1
DU-145 [36] = experiment: Percent growth of prostate DU-145 cell line at compound concentration 10e-4 was determined; assay type: functional, Homo sapiens; summary of the method: as §1
SNB-19 [37] = experiment: Percent growth of CNS SNB-19 cell line at compound concentration 10e-4 was determined; assay type: functional, Homo sapiens; summary of the method: as §1

## CN(C)CCNC(=O)c1ccc(NCCCN(C)CCCNc2ccc(C(=O)NCCN(C)C)c3nc4ccccc4c(O)c23)c2c(O)c3ccccc3nc12
[1]
  K app: 7.5e+07 M⁻¹
MCF7 [2]
  Growth: -6%
MCF7 [3]
  Growth: 22%
MCF7 [4]
  Growth: -86%
HCT-116 [5]
  Growth: -96%
HCT-116 [6]
  Growth: -35%
HCT-116 [7]
  Growth: 20%
Homo sapiens
  IC50: 0.43 nM
NCI-H460 [8]
  Growth: -90%
NCI-H460 [9]
  Growth: -52%
RPMI-8226 [10]
  Growth: -49%
RPMI-8226 [11]
  Growth: -37%
RPMI-8226 [12]
  Growth: 16%
NCI-H460 [13]
  Growth: 12%
LOX IMVI [14]
  Growth: -93%
LOX IMVI [15]
  Growth: -65%
LOX IMVI [16]
  Growth: 30%
OVCAR-4 [17]
  Growth: -74%
OVCAR-4 [18]
  Growth: 46%
786-0 [19]
  Growth: -98%
786-0 [20]
  Growth: -26%
786-0 [21]
  Growth: 30%
DU-145 [22]
  Growth: -72%
DU-145 [23]
  Growth: -31%
DU-145 [24]
  Growth: 11%
SNB-19 [25]
  Growth: -55%
SNB-19 [26]
  Growth: -20%
SNB-19 [27]
  Growth: 38%
OVCAR-4 [28]
  Growth: -47%

## CN(C)CCNC(=O)c1ccc(NCCCN(C)CCCNc2ccc(C(=O)NCCN(C)C)c3nc4ccccc4cc23)c2cc3ccccc3nc12
[1]
  K app: 9.4e+07 M⁻¹
Homo sapiens
  IC50: 47 nM

## COc1ccc2nc3c(C(=O)NCCCN(C)CCCNC(=O)c4ccc(NCCN(C)C)c5c(O)c6cc(OC)ccc6nc45)ccc(NCCN(C)C)c3c(O)c2c1
MCF7 [2]
  Growth: 0%
MCF7 [3]
  Growth: 18%
MCF7 [29]
  Growth: -85%
HCT-116 [30]
  Growth: -97%
HCT-116 [6]
  Growth: -23%
HCT-116 [7]
  Growth: 17%
Homo sapiens
  IC50: 2 nM
NCI-H460 [31]
  Growth: -90%
NCI-H460 [9]
  Growth: -10%
RPMI-8226 [32]
  Growth: -44%
RPMI-8226 [11]
  Growth: -36%
RPMI-8226 [12]
  Growth: 4%
NCI-H460 [13]
  Growth: 9%
LOX IMVI [33]
  Growth: -73%
LOX IMVI [15]
  Growth: -2%
LOX IMVI [16]
  Growth: 31%
OVCAR-4 [34]
  Growth: -96%
OVCAR-4 [18]
  Growth: 38%
786-0 [35]
  Growth: -98%
786-0 [20]
  Growth: 1%
786-0 [21]
  Growth: 28%
DU-145 [36]
  Growth: -77%
DU-145 [23]
  Growth: -25%
DU-145 [24]
  Growth: 25%
SNB-19 [37]
  Growth: -85%
SNB-19 [26]
  Growth: 3%
SNB-19 [27]
  Growth: 38%
OVCAR-4 [28]
  Growth: -21%

## CN(C)CCNC(=O)c1ccc(NCCN(C)C)c2c(O)c3cc([N+](=O)[O-])ccc3nc12
Homo sapiens
  IC50: 190 nM

## CN(CCNC(=O)c1ccc(Cl)c2c(O)c3ccccc3nc12)CCNC(=O)c1ccc(Cl)c2c(O)c3ccccc3nc12
Homo sapiens
  IC50: 5500 nM

## CN(C)CCNC(=O)c1ccc(NCCCN(C)CCCNc2ccc(C(=O)NCCN(C)C)c3nc4ccc(O)cc4c(O)c23)c2c(O)c3cc(O)ccc3nc12
[1]
  K app: 7.4e+07 M⁻¹
Homo sapiens
  IC50: 6900 nM

## O=C1c2c(O)ccc(O)c2C(=O)c2c(NCCNCCO)ccc(NCCNCCO)c21 [MITOXANTRONE]
Homo sapiens
  IC50: 10 nM
